Measured values taken from ChEMBL document CHEMBL5329156, “Discovery and development of novel substituted monohydrazides as potent antifungal agents” (RSC Med Chem, 2023).
Values after ≈ are worked out from the molar mass of the structure shown. Active and inactive are the calls of the source. No cut-off for these calls is given here.

What was measured:
[Candida] auris [1] = Antifungal activity against Candida auris AR Bank # 385 assessed as fungal growth inhibition by double dilution method; type: functional; conditions: Candidozyma auris
In short: (§1)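 Broth microdilution after CLSI M27-A3/M38-A2 with minor changes. Single colony grown overnight in YPD at 35 °C, 200 rpm. Compound final range 0.06-31.3 µg/mL; incubated 48 h at 35 °C.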

[Candida] auris [2] = Antifungal activity against Candida auris AR Bank # 383 assessed as fungal growth inhibition by double dilution method; type: functional; conditions: Candidozyma auris; in short: as §1
Kodamaea ohmeri = test: Antifungal activity against Kodamaea ohmeri AR Bank # 396 assessed as fungal growth inhibition by double dilution method; type: functional; in short: as §1
Candida albicans [3] = test: Antifungal activity against itraconazole/fluconazole susceptible Candida albicans ATCC MYA-2876 assessed as fungal growth inhibition by double dilution method; type: functional
In short: (§2)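 Broth microdilution after CLSI M27-A3/M38-A2 with minor modifications. A single colony was grown overnight in YPD at 35 °C with shaking at 200 rpm. Cells were mixed 1:1 with compound (final 0.06-31.3 µg/mL, from DMSO stocks) and incubated 48 h at 35 °C.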

[Candida] haemuloni [4] = Antifungal activity against Candida haemulonii AR Bank # 395 assessed as fungal growth inhibition by double dilution method; type: functional; conditions: Candidozyma haemuli; in short: as §1
Pichia kudriavzevii [5] = test: Antifungal activity against Pichia kudriavzevii AR Bank # 397 assessed as fungal growth inhibition by double dilution method; type: functional; in short: as §1
Candida albicans [6] = test: Antifungal activity against itraconazole/fluconazole resistant Candida albicans ATCC 90819 assessed as fungal growth inhibition by double dilution method; type: functional; in short: as §2
[Candida] auris [7] = Antifungal activity against Candida auris AR Bank # 384 assessed as fungal growth inhibition by double dilution method; type: functional; conditions: Candidozyma auris; in short: as §1
HEK293 = test: Cytotoxicity against human HEK-293 cells assessed as reduction in cell viability at 31.3 microg/ml; type: toxicity, cell-based; conditions: dose 31.3 µg/ml
In short: (§3)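 Cells in DMEM with 10% FBS and 1% Pen/Strep, seeded at 10,000 cells/well and held overnight at 37 °C, 5% CO2. Compounds added at final 31.3-0.12 µg/mL (0.05% DMSO vehicle) for 24 h. Resazurin then added for 6 h; fluorescence read at ex 560/em 590. Triton X-100 1% as positive control; values normalized to vehicle. Run in quadruplicate.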

Aspergillus fumigatus [8] = test: Antifungal activity against Aspergillus fumigatus NRRL 5109 assessed as fungal growth inhibition by double dilution method; type: functional
[Candida] auris [9] = Antifungal activity against Candida auris AR Bank # 388 assessed as fungal growth inhibition by double dilution method; type: functional; conditions: Candidozyma auris; in short: as §1
Candida albicans [10] = test: Antifungal activity against itraconazole/fluconazole resistant Candida albicans ATCC MYA-1003 assessed as fungal growth inhibition by double dilution method; type: functional; in short: as §2
[Candida] auris [11] = Antifungal activity against Candida auris AR Bank # 387 assessed as fungal growth inhibition by double dilution method; type: functional; conditions: Candidozyma auris; in short: as §1
Candida duobushaemulonii [12] = test: Antifungal activity against Candida duobushaemulonii AR Bank # 394 assessed as fungal growth inhibition by double dilution method; type: functional; conditions: Candidozyma duobushaemuli; in short: as §1
J774.A1 = test: Cytotoxicity against J774A.1 cells assessed as reduction in cell viability at 31.3 microg/ml; type: toxicity, cell-based; conditions: mouse, dose 31.3 µg/ml; in short: as §3
Nakaseomyces glabratus [13] = test: Antifungal activity against Candida glabrata ATCC 2001 assessed as fungal growth inhibition by double dilution method; type: functional; in short: as §1
[Candida] auris [14] = Antifungal activity against Candida auris AR Bank # 382 assessed as fungal growth inhibition by double dilution method; type: functional; conditions: Candidozyma auris; in short: as §1
Saccharomyces cerevisiae [15] = test: Antifungal activity against Saccharomyces cerevisiae AR Bank # 400 assessed as fungal growth inhibition by double dilution method; type: functional; in short: as §1
[Candida] auris [16] = Antifungal activity against Candida auris AR Bank # 389 assessed as fungal growth inhibition by double dilution method; type: functional; conditions: Candidozyma auris; in short: as §1
Candida albicans [17] = test: Antifungal activity against Candida albicans ATCC 10231 assessed as fungal growth inhibition by double dilution method; type: functional; in short: as §1
[Candida] haemuloni [18] = Antifungal activity against Candida haemulonii AR Bank # 393 assessed as fungal growth inhibition by double dilution method; type: functional; conditions: Candidozyma haemuli; in short: as §1
Candida duobushaemulonii [19] = test: Antifungal activity against Candida duobushaemulonii AR Bank # 391 assessed as fungal growth inhibition by double dilution method; type: functional; conditions: Candidozyma duobushaemuli; in short: as §1
Aspergillus terreus = test: Antifungal activity against Aspergillus terreus ATCC MYA-3633 assessed as fungal growth inhibition by double dilution method; type: functional
[20] = Cytotoxicity against human HepG2 cells assessed as cell survival at 31.3 microg/ml relative to control; type: toxicity, cell-based; conditions: at 31.3 µg/mL, read-out: Activity; in short: as §3
Aspergillus flavus = test: Antifungal activity against Aspergillus flavus ATCC MYA-3631 assessed as fungal growth inhibition by double dilution method; type: functional
Pichia kudriavzevii [21] = test: Antifungal activity against Pichia kudriavzevii ATCC 6258 assessed as fungal growth inhibition by double dilution method; type: functional; in short: as §1
Candida albicans [22] = test: Antifungal activity against itraconazole/fluconazole resistant Candida albicans ATCC MYA-1237 assessed as fungal growth inhibition by double dilution method; type: functional; in short: as §2
Saccharomyces cerevisiae [23] = test: Antifungal activity against Saccharomyces cerevisiae AR Bank # 399 assessed as fungal growth inhibition by double dilution method; type: functional; in short: as §1
[Candida] auris [24] = Antifungal activity against Candida auris AR Bank # 386 assessed as fungal growth inhibition by double dilution method; type: functional; conditions: Candidozyma auris; in short: as §1
[Candida] auris [25] = Antifungal activity against Candida auris AR Bank # 381 assessed as fungal growth inhibition by double dilution method; type: functional; conditions: Candidozyma auris; in short: as §1
Aspergillus fumigatus [26] = test: Antifungal activity against Aspergillus fumigatus NRRL 163 assessed as fungal growth inhibition by double dilution method; type: functional
[Candida] auris [27] = Antifungal activity against Candida auris AR Bank # 0390 assessed as fungal growth inhibition by double dilution method; type: functional; conditions: Candidozyma auris; in short: as §1
Aspergillus nidulans = test: Antifungal activity against Aspergillus nidulans ATCC 38163 assessed as fungal growth inhibition by double dilution method; type: functional
Candida duobushaemulonii [28] = test: Antifungal activity against Candida duobushaemulonii AR Bank # 392 assessed as fungal growth inhibition by double dilution method; type: functional; conditions: Candidozyma duobushaemuli; in short: as §1
Aspergillus fumigatus [29] = test: Antifungal activity against Aspergillus fumigatus NRRL 6113 assessed as fungal growth inhibition by double dilution method; type: functional
Candida albicans [30] = test: Antibiofilm activity against Candida albicans ATCC 10231 assessed as reduction in biofilm production at 1.96 to 3.9 microg/ml by biofilm formation assay; type: functional, organism-based; conditions: dose 1.96-3.9 µg/ml
Candida albicans [31] = test: Antifungal activity against itraconazole/fluconazole susceptible Candida albicans ATCC MYA-2310 assessed as fungal growth inhibition by double dilution method; type: functional; in short: as §2
[Candida] auris [32] = Antifungal activity against Candida auris AR Bank # 390 assessed as fungal growth inhibition by double dilution method; type: functional; conditions: Candidozyma auris; in short: as §1
Cryptococcus neoformans = test: Antifungal activity against Cryptococcus neoformans ATCC MYA-895 assessed as fungal growth inhibition by double dilution method; type: functional; in short: as §1
Clavispora lusitaniae = test: Antifungal activity against Clavispora lusitaniae AR Bank # 398 assessed as fungal growth inhibition by double dilution method; type: functional; in short: as §1
[Candida] auris [33] = Antifungal activity against Candida auris AR Bank # 0384 assessed as fungal growth inhibition by double dilution method; type: functional; conditions: Candidozyma auris; in short: as §1
Nakaseomyces glabratus [34] = test: Antifungal activity against Candida glabrata ATCC 22019 assessed as fungal growth inhibition by double dilution method; type: functional; in short: as §1
Candida albicans [35] = test: Antifungal activity against Candida albicans ATCC 64124 assessed as fungal growth inhibition by double dilution method; type: functional; in short: as §2

For O=C(NNc1cc(F)cc(F)c1)c1ccccn1, the MIC ([Candida] auris [1]) was 0.24 µg/mL (≈ 0.963 µM), the MIC ([Candida] auris [2]) was 0.24 µg/mL (≈ 0.963 µM) and the MIC (Kodamaea ohmeri) was 0.12 µg/mL (≈ 0.482 µM). The MIC (Candida albicans [3]) was 0.98 µg/mL (≈ 3.93 µM), the MIC ([Candida] haemuloni [4]) was 0.24 µg/mL (≈ 0.963 µM) and the MIC (Pichia kudriavzevii [5]) was 0.12 µg/mL (≈ 0.482 µM). For the same molecule, the MIC (Candida albicans [6]) was 0.98 µg/mL (≈ 3.93 µM), the MIC ([Candida] auris [7]) was 0.98 µg/mL (≈ 3.93 µM) and the Activity (HEK293) was “Non-Toxic”. For the same molecule, the MIC (Aspergillus fumigatus [8]) was greater than 31.3 µg/mL, the MIC ([Candida] auris [9]) was 0.24 µg/mL (≈ 0.963 µM) and the MIC (Candida albicans [10]) was 0.49 µg/mL (≈ 1.97 µM). For the same molecule, the MIC ([Candida] auris [11]) was 0.24 µg/mL (≈ 0.963 µM), the MIC (Candida duobushaemulonii [12]) was 0.24 µg/mL (≈ 0.963 µM) and the Activity (J774.A1) was “Non-Toxic”. It also gave an MIC (Nakaseomyces glabratus [13]) of 7.8 µg/mL (≈ 31.3 µM), an MIC ([Candida] auris [14]) of 0.12 µg/mL (≈ 0.482 µM) and an MIC (Saccharomyces cerevisiae [15]) of 0.98 µg/mL (≈ 3.93 µM). It also gave an MIC ([Candida] auris [16]) of 0.24 µg/mL (≈ 0.963 µM), an MIC (Candida albicans [17]) of no more than 0.06 µg/mL and an MIC ([Candida] haemuloni [18]) of 0.49 µg/mL (≈ 1.97 µM). It also gave an MIC (Candida duobushaemulonii [19]) of 0.24 µg/mL (≈ 0.963 µM), an MIC (Aspergillus terreus) of 0.98 µg/mL (≈ 3.93 µM) and a viability at 31.3 microg/ml [20] of 89%. It also gave an MIC (Aspergillus flavus) of 1.95 µg/mL (≈ 7.82 µM), an MIC (Pichia kudriavzevii [21]) of 0.24 µg/mL (≈ 0.963 µM) and an MIC (Candida albicans [22]) of 1.95 µg/mL (≈ 7.82 µM). It also gave an MIC (Saccharomyces cerevisiae [23]) of 1.95 µg/mL (≈ 7.82 µM), an MIC ([Candida] auris [24]) of no more than 0.06 µg/mL and an MIC ([Candida] auris [25]) of 0.98 µg/mL (≈ 3.93 µM). The MIC (Aspergillus fumigatus [26]) was greater than 31.3 µg/mL, the MIC ([Candida] auris [27]) was 0.49 µg/mL (≈ 1.97 µM) and the MIC (Aspergillus nidulans) was 0.49 µg/mL (≈ 1.97 µM). For the same molecule, the MIC (Candida duobushaemulonii [28]) was 0.49 µg/mL (≈ 1.97 µM), the MIC (Aspergillus fumigatus [29]) was 31.3 µg/mL (≈ 126 µM) and the Activity (Candida albicans [30]) was “inactive”. For the same molecule, the MIC (Candida albicans [31]) was 0.98 µg/mL (≈ 3.93 µM), the MIC ([Candida] auris [32]) was 0.49 µg/mL (≈ 1.97 µM) and the MIC (Cryptococcus neoformans) was 0.24 µg/mL (≈ 0.963 µM). The MIC (Clavispora lusitaniae) was 0.49 µg/mL (≈ 1.97 µM), the MIC ([Candida] auris [33]) was 0.24 µg/mL (≈ 0.963 µM) and the MIC (Nakaseomyces glabratus [34]) was 1.95 µg/mL (≈ 7.82 µM). For the same molecule, the MIC (Candida albicans [35]) was 0.98 µg/mL (≈ 3.93 µM).
